We go through 16 compounds from ChEMBL document CHEMBL3286096, “Synthesis, biological evaluation and docking study of 3-aroyl-1-(4-sulfamoylphenyl)thiourea derivatives as 15-lipoxygenase inhibitors” (Eur J Med Chem, 2014).

As a reminder, the IC50 is the concentration that inhibits the measured activity by half.

A short description of assay [1]: Inhibition of soybean 15-LOX1 by UV spectrophotometric analysis. On the set-up: species or system Glycine max.
For assay [2], the system named is PC-12. The experiment in a line: Neuroprotective activity against H2O2-induced rat differentiated PC12 cell death assessed as increase in cell viability at 5 uM after 24 hrs by MTT assay. It counts as functional, cell-based. The essentials:
(§1)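 Rat PC12 cells grown in RPMI 1640 with 10% FCS, penicillin and streptomycin, then differentiated by a previously reported protocol. Differentiated cells were pretreated with compound at 1, 5 or 10 for 3 h before H2O2 exposure. Viability was read by MTT 24 h later and expressed relative to the H2O2-treated group.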
In general terms: Tetrazolium assays rely on reduction of a dye to a coloured formazan, in cell work by metabolically active cells.

A short description of assay [3]: Neuroprotective activity against H2O2-induced rat differentiated PC12 cell death assessed as increase in cell viability at 10 uM after 24 hrs by MTT assay. It counts as functional, PC-12. The essentials:
as §1

The subject of assay [4] is PC-12. Briefly: Neuroprotective activity against H2O2-induced rat differentiated PC12 cell death assessed as increase in cell viability at 1 to 10 uM after 24 hrs by MTT assay. It counts as functional, cell-based. Summed up:
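Rat PC12 cells were grown in RPMI 1640 with 10% FCS plus penicillin/streptomycin, then differentiated by a published protocol. Differentiated cells were pretreated with compound at 1, 5 and 10 for 3 h before H₂O₂ exposure, with quercetin 5 as reference. Viability was measured by MTT after 24 h and expressed relative to the H₂O₂-treated group.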

Activity calls are given as the source filed them. The rule behind the calls is not given here.

Regarding `NS(=O)(=O)c1ccc(NC(=S)NC(=O)c2ccccc2Cl)cc1`, the IC50 in assay [1] (read-out: IC50) was 18.7 µM.

As for `NS(=O)(=O)c1ccc(NC(=S)NC(=O)c2cccc(F)c2)cc1`, the IC50 in assay [1] (read-out: IC50) stood at 8.7 µM.

`Cc1ccc(C(=O)NC(=S)Nc2ccc(S(N)(=O)=O)cc2)cc1`: in assay [1] (read-out: IC50), the IC50 is 28 µM.

For `NS(=O)(=O)c1ccc(NC(=S)NC(=O)c2cccs2)cc1`, in assay [1] (read-out: IC50), the IC50 was 36 µM.

As to `O=c1c(O)c(-c2ccc(O)c(O)c2)oc2cc(O)cc(O)c12` [QUERCETIN], the IC50 in assay [1] (read-out: IC50) worked out at 18 µM. Moreover, the outcome in the assay with PC-12 [2] was Active.

Turning to `COc1ccc(C(=O)NC(=S)Nc2ccc(S(N)(=O)=O)cc2)cc1`, in assay [1] (read-out: IC50), the IC50 came out at 22.7 µM.

On to `NS(=O)(=O)c1ccc(NC(=S)NC(=O)c2ccc3ccccc3c2)cc1`, for which the IC50 result in assay [1] was “Not Active”.

On to `NS(=O)(=O)c1ccc(NC(=S)NC(=O)c2ccco2)cc1`, for which the IC50 in assay [1] (read-out: IC50) amounted to 45 µM.

Take `NS(=O)(=O)c1ccc(NC(=S)NC(=O)c2ccc(Cl)cc2)cc1`: in assay [1] (read-out: IC50), the IC50 is 25 µM.

For the compound `NS(=O)(=O)c1ccc(NC(=S)NC(=O)c2cc(F)c(F)c(F)c2F)cc1`, in assay [1] (read-out: IC50), the IC50 was 12.6 µM.

On to `NS(=O)(=O)c1ccc(NC(=S)NC(=O)c2ccccc2)cc1`, for which the IC50 in assay [1] (read-out: IC50) turned out to be 6 µM.

`NS(=O)(=O)c1ccc(NC(=S)NC(=O)c2cccc(Cl)c2)cc1`: in assay [1] (read-out: IC50), the IC50 turned out to be 6.7 µM.

On to `Cc1cccc(C(=O)NC(=S)Nc2ccc(S(N)(=O)=O)cc2)c1`, for which the IC50 in assay [1] (read-out: IC50) came out at 1.8 µM. For the same compound, the Activity in assay [3] came out at 50%. The result in the assay on PC-12 [4] was Active.

For the compound `Cc1ccccc1C(=O)NC(=S)Nc1ccc(S(N)(=O)=O)cc1`, in assay [1] (read-out: IC50), the IC50 was 8.1 µM.

As for `NS(=O)(=O)c1ccc(NC(=S)NC(=O)c2ccc([N+](=O)[O-])cc2)cc1`, the IC50 result in assay [1] is on record as “ND(Insoluble)”.

Regarding `NS(=O)(=O)c1ccc(NC(=S)NC(=O)c2ccc(Cl)cc2Cl)cc1`, the IC50 in assay [1] (read-out: IC50) was 23.6 µM.
